Reference: PMC12243159 (RSC Medicinal Chemistry, 2025)
pKi: −log10 of the molar value.

Key:
Format in all cases: biochemical
hCA IX = hCA IX (Homo sapiens, UniProt Q16790); assay: stopped-flow CO2 hydration assay, hCA IX; conditions: for SI I/IX: ratio of KI hCA I to KI hCA IX; for SI II/IX: ratio of KI hCA II to KI hCA IX
hCA I = hCA I (Homo sapiens, UniProt P00915); assay: stopped-flow CO2 hydration assay, hCA I
Procedure, shortened: (§1)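 Recombinant in-house enzyme, preincubated 15 min at room temperature with inhibitor. Inhibitor stock was 0.1 mM in water, diluted down to 0.01 nM. CO₂ (1.7–17 mM) hydration was followed by stopped-flow with 0.2 mM phenol red at 557 nm, in 20 mM HEPES pH 7.5 with 20 mM Na₂SO₄, over 10–100 s. Initial rates came from six traces and were corrected for the uncatalysed rate. Ki was obtained by non-linear least squares, mean of ≥3 measurements.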

hCA II = hCA II (Homo sapiens, UniProt P00918); assay: stopped-flow CO2 hydration assay, hCA II
Procedure, shortened: as §1

hCA XII = hCA XII (Homo sapiens, UniProt O43570); assay: stopped-flow CO2 hydration assay, hCA XII; conditions: for pKi: KI hCA XII; for SI I/XII: ratio of KI hCA I to KI hCA XII; for SI II/XII: ratio of KI hCA II to KI hCA XII
hCA XII, sequence (O43570 25-354): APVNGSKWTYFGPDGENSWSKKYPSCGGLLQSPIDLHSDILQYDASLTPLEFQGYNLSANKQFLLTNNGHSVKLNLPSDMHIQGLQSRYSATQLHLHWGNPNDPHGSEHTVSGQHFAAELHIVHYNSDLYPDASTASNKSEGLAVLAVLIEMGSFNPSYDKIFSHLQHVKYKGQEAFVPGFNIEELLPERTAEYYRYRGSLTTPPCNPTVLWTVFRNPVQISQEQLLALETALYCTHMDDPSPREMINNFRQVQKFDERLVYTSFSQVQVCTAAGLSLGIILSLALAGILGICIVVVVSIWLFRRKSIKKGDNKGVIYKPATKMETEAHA

hCA I, sequence (P00915 whole entry): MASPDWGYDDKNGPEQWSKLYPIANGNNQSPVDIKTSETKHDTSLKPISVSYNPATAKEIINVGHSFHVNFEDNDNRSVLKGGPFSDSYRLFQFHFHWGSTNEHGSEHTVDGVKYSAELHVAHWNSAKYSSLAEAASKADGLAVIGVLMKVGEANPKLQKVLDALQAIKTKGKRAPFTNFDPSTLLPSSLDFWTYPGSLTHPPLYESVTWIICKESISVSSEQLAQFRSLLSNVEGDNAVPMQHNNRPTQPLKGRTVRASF

Row | pKi (hCA IX) | SI I/IX (hCA IX) | SI II/IX (hCA IX) | pKi (hCA I) | pKi (hCA II) | pKi (hCA XII; stopped-flow hydration assay) | SI I/XII (hCA XII) | SI II/XII (hCA XII) | KI hCA XII (hCA XII; stopped-flow hydration assay) | SMILES
1 | 5.43 | 1.33 | 0.27 | 5.30 | 6.00 | 6.18 | 7.48 | 1.52 |  | COCCOc1cc2ncnc(Nc3cccc(-c4cn(CCOCCOCCOCCOCCOCCNC(=S)NCc5ccc(S(N)(=O)=O)cc5)nn4)c3)c2cc1OCCOC [compound 14c, 4-(21-(4-(3-((6,7-Bis(2-methoxyethoxy)quinazoline-4-yl)amino)phenyl)-1H-1,2,3-triazol-1-yl)-3-thioxo-7,10,13,16,19-pentaoxa-2,4-diazahenicosyl)benzenesulfonamide]
2 | 5.33 | 15.0 | 7.21 | 4.15 | 4.47 |  |  |  | no activity | COCCOc1cc2ncnc(Nc3cccc(-c4cn(CCOCCOCCOCCOCCOCCC(=O)NCCOc5ccc6oc(=O)ccc6c5)nn4)c3)c2cc1OCCOC [compound 11, 1-(4-(3-((6,7-Bis(2-methoxyethoxy)quinazoline-4-yl)amino)phenyl)-1H-1,2,3-triazol-1-yl)-N-(2-((2-oxo-2H-chromen-6-yl)oxy)ethyl)-3,6,9,12,15-pentaoxaoctadecan-18-amide]
3 | 5.25 | 4.41 | 0.02 | 4.61 | 7.04 | 7.12 | 329 | 1.21 |  | COCCOc1cc2ncnc(Nc3cccc(-c4cn(CCOCCOCCOCCOCCOCCNC(=O)Nc5ccc(S(N)(=O)=O)cc5)nn4)c3)c2cc1OCCOC [compound 12b, 4-(3-(17-(4-(3-((6,7-Bis(2-methoxyethoxy)quinazolin-4-yl)amino)phenyl)-1H-1,2,3-triazol-1-yl)-3,6,9,12,15-pentaoxaheptadecyl)ureido)benzenesulfonamide]
4 | 6.62 | 117 | 46.9 | 4.55 | 4.94 | 5.09 | 3.51 | 1.41 |  | COCCOc1cc2ncnc(Nc3cccc(-c4cn(CCOCCOCCOCCOCCOCCNC(=O)Nc5ccc6oc(=O)ccc6c5)nn4)c3)c2cc1OCCOC [compound 13, 1-(17-(4-(3-((6,7-Bis(2-methoxyethoxy)quinazolin-4-yl)amino)phenyl)-1H-1,2,3-triazol-1-yl)-3,6,9,12,15-pentaoxaheptadecyl)-3-(2-oxo-2H-chromen-6-yl)urea]
5 | 5.73 | 0.51 | 17.4 | 6.02 | 4.49 | 7.02 | 10.0 | 344 |  | COCCOc1cc2ncnc(Nc3cccc(-c4cn(CCOCCOCCOCCOCCOCCNC(=S)NCCc5ccc(S(N)(=O)=O)cc5)nn4)c3)c2cc1OCCOC [compound 14d, 4-(22-(4-(3-((6,7-Bis(2-methoxyethoxy)quinazolin-4-yl)amino)phenyl)-1H-1,2,3-triazol-1-yl)-4-thioxo-8,11,14,17,20-pentaoxa-3,5-diazadocosyl)benzenesulfonamide]
6 | 6.41 | 0.41 | 0.002 | 6.80 | 9.10 | 6.03 | 0.17 | 0.0008 |  | COCCOc1cc2ncnc(Nc3cccc(-c4cn(CCOCCOCCOCCOCCOCCNC(=O)NCc5ccc(S(N)(=O)=O)cc5)nn4)c3)c2cc1OCCOC [compound 12c, 4-(21-(4-(3-((6,7-Bis(2-methoxyethoxy)quinazoline-4-yl)amino)phenyl)-1H-1,2,3-triazol-1-yl)-3-oxo-7,10,13,16,19-pentaoxa-2,4-diazahenicosyl)benzenesulfonamide]
7 | 5.35 | 15.7 | 0.23 | 4.15 | 5.99 | 5.19 | 11.0 | 0.16 |  | COCCOc1cc2ncnc(Nc3cccc(-c4cn(CCOCCOCCOCCOCCOCCNC(=O)Nc5cccc(S(N)(=O)=O)c5)nn4)c3)c2cc1OCCOC [compound 12a, 3-(3-(17-(4-(3-((6,7-Bis(2-methoxyethoxy)quinazoline-4-yl)amino)phenyl)-1H-1,2,3-triazol-1-yl)-3,6,9,12,15-pentaoxaheptadecyl)ureido)benzenesulfonamide]

Further lines, the molecule ahead of its results:

Row | SMILES | pKi (hCA IX) | SI I/IX (hCA IX) | SI II/IX (hCA IX) | pKi (hCA I) | pKi (hCA II) | pKi (hCA XII; stopped-flow hydration assay) | SI I/XII (hCA XII) | SI II/XII (hCA XII) | KI hCA XII (hCA XII; stopped-flow hydration assay)
8 | COCCOc1cc2ncnc(Nc3cccc(-c4cn(CCOCCOCCOCCNC(=S)Nc5ccc(S(N)(=O)=O)c(C)c5Br)nn4)c3)c2cc1OCCOC [compound 9, 4-(3-(2-(2-(2-(2-(4-(3-((6,7-Bis(2-methoxyethoxy)quinazolin-4-yl)amino)phenyl)-1H-1,2,3-triazol-1-yl)ethoxy)ethoxy)ethoxy)ethyl)thioureido)-3-bromo-2-methylbenzenesulfonamide] | 5.87 | 3.65 | 0.39 | 5.31 | 6.27 | 7.16 | 70.3 | 7.61 | 
9 | COCCOc1cc2ncnc(Nc3cccc(-c4cn(CCOCCOCCOCCNC(=O)Nc5cccc(S(N)(=O)=O)c5)nn4)c3)c2cc1OCCOC [compound 7a, 3-(3-(2-(2-(2-(2-(4-(3-((6,7-Bis(2-methoxyethoxy)quinazolin-4-yl)amino)phenyl)-1H-1,2,3-triazol-1-yl)ethoxy)ethoxy)ethoxy)ethyl)ureido)benzenesulfonamide] | 6.55 | 164 | 2.54 | 4.33 | 6.14 | 7.23 | 790 | 12.3 | 
10 | COCCOc1cc2ncnc(Nc3cccc(-c4cn(CCOCCOCCOCCNC(=S)NCCc5ccc(S(N)(=O)=O)cc5)nn4)c3)c2cc1OCCOC [compound 8d, 4-(16-(4-(3-((6,7-Bis(2-methoxyethoxy)quinazolin-4-yl)amino)phenyl)-1H-1,2,3-triazol-1-yl)-4-thioxo-8,11,14-trioxa-3,5-diazahexadecyl)benzenesulfonamide] | 7.55 | 32.6 | 3.73 | 6.03 | 6.97 | 8.19 | 142 | 16.3 | 
11 | COCCOc1cc2ncnc(Nc3cccc(-c4cn(CCOCCOCCOCCNC(=S)NCc5ccc(S(N)(=O)=O)cc5)nn4)c3)c2cc1OCCOC [compound 8c, 4-(15-(4-(3-((6,7-Bis(2-methoxyethoxy)quinazolin-4-yl)amino)phenyl)-1H-1,2,3-triazol-1-yl)-3-thioxo-7,10,13-trioxa-2,4-diazapentadecyl)benzenesulfonamide] | 7.59 | 127 | 44.57 | 5.48 | 5.94 | 7.16 | 47.0 | 16.5 | 
12 | COCCOc1cc2ncnc(Nc3cccc(-c4cn(CCOCCOCCOCCOCCOCCC(=O)NCc5ccc(S(N)(=O)=O)cc5)nn4)c3)c2cc1OCCOC [compound 10a, 1-(4-(3-((6,7-Bis(2-methoxyethoxy)quinazolin-4-yl)amino)phenyl)-1H-1,2,3-triazol-1-yl)-N-(4-sulfamoylbenzyl)-3,6,9,12,15-pentaoxaoctadecan-18-amide] | 5.38 | 0.22 | 0.06 | 6.04 | 6.60 | 5.48 | 0.27 | 0.08 | 
13 | COCCOc1cc2ncnc(Nc3cccc(-c4cn(CCOCCOCCOCCNC(=S)Nc5cccc(S(N)(=O)=O)c5)nn4)c3)c2cc1OCCOC [compound 8a, 3-(3-(2-(2-(2-(2-(4-(3-((6,7-Bis(2-methoxyethoxy)quinazolin-4-yl)amino)phenyl)-1H-1,2,3-triazol-1-yl)ethoxy)ethoxy)ethoxy)ethyl)thioureido)benzenesulfonamide] | 5.72 | 23.8 | 1.65 | 4.34 | 5.50 | 7.14 | 636 | 44.0 | 
14 | COCCOc1cc2ncnc(Nc3cccc(-c4cn(CCOCCOCCOCCNC(=S)Nc5ccc(S(N)(=O)=O)cc5)nn4)c3)c2cc1OCCOC [compound 8b, 4-(3-(2-(2-(2-(2-(4-(3-((6,7-Bis(2-methoxyethoxy)quinazolin-4-yl)amino)phenyl)-1H-1,2,3-triazol-1-yl)ethoxy)ethoxy)ethoxy)ethyl)thioureido)benzenesulfonamide] | 6.95 | 28 | 1.2 | 5.50 | 6.87 | 8.27 | 590 | 25.4 | 
15 | COCCOc1cc2ncnc(Nc3cccc(-c4cn(CCOCCOCCOCCNC(=O)Nc5ccc(S(N)(=O)=O)cc5)nn4)c3)c2cc1OCCOC [compound 7b, 4-(3-(2-(2-(2-(2-(4-(3-((6,7-Bis(2-methoxyethoxy)quinazolin-4-yl)amino)phenyl)-1H-1,2,3-triazol-1-yl)ethoxy)ethoxy)ethoxy)ethyl)ureido)benzenesulfonamide] | 5.95 | 32.1 | 0.85 | 4.44 | 6.02 | 7.24 | 628 | 16.6 | 
